The results in this text go back to ChEMBL document CHEMBL5126577, “Discovery of honokiol thioethers containing 1,3,4-oxadiazole moieties as potential α-glucosidase and SARS-CoV-2 entry inhibitors” (Bioorg Med Chem, 2022).

A value given as a limit tells only on which side of the number the result lay.

Series [1] in a line: Inhibition of alpha-glucosidase (unknown origin) using PNPG as substrate at 5 to 45 uM preincubated for 15 mins followed by substrate addition and measured after 10 mins by microplate reader analysis. Particulars: Homo sapiens; dose 5-45 µM, time 25.0 min. The gist of the method: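 Compounds in DMSO/PBS dilution series were incubated with α-glucosidase (1.0 U/mL in PBS) for 15 min at 37 °C. 1 mM PNPG was added and incubated 10 min, then OD was read at 405 nm. Inhibition % was corrected with PBS-only and enzyme-free blanks. IC50 was calculated, with experiments run in triplicate.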

A short description of series [2]: Cytotoxicity against human HEK-293T cells overexpressing ACE2 assessed as maximal non-toxic dose incubated for 4 hrs. Format: toxicity, cell-based.
Series [3] addresses Spike glycoprotein (Severe acute respiratory syndrome coronavirus 2, UniProt P0DTC2). The series can be described thus: Binding affinity to SARS-CoV-2 spike protein receptor-binding domain assessed as equilibrium dissociation constant by biolayer interferometry assay. The gist of the method:
(§1)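 BLI on Ni-NTA biosensors loaded with His-tagged recombinant SARS-CoV-2 spike RBD or human ACE2. Compounds (10 mM DMSO stock) were diluted serially in PBS. Each cycle: PBS equilibration 10 min, baseline 120 s, association 120 s, dissociation in PBS 120 s, all at 30 °C. Curves were double-referenced to blank sensors and PBS, and KD came from a 1:1 binding fit.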

Series [4] has as its target Angiotensin-converting enzyme 2 (Homo sapiens, UniProt Q9BYF1). Put plainly: Binding affinity to human ACE2 assessed as equilibrium dissociation constant by biolayer interferometry assay. The procedure, abridged:
as §1

The subject of series [5] is L02. Put plainly: Cytotoxicity against human L02 cells assessed as reduction on cell viability at 3.125 to 100 uM by MTT assay. It is filed as toxicity, cell-based. Conditions: l02, 100 µM, dose 3.125-100 µM.
The nature of series [6]: Cytotoxicity against human L02 cells assessed as cell survival rate at 100 uM by MTT assay. Format: toxicity, cell-based. Conditions: read-out: Survival.

Angiotensin-converting enzyme 2, sequence (Q9BYF1 whole entry): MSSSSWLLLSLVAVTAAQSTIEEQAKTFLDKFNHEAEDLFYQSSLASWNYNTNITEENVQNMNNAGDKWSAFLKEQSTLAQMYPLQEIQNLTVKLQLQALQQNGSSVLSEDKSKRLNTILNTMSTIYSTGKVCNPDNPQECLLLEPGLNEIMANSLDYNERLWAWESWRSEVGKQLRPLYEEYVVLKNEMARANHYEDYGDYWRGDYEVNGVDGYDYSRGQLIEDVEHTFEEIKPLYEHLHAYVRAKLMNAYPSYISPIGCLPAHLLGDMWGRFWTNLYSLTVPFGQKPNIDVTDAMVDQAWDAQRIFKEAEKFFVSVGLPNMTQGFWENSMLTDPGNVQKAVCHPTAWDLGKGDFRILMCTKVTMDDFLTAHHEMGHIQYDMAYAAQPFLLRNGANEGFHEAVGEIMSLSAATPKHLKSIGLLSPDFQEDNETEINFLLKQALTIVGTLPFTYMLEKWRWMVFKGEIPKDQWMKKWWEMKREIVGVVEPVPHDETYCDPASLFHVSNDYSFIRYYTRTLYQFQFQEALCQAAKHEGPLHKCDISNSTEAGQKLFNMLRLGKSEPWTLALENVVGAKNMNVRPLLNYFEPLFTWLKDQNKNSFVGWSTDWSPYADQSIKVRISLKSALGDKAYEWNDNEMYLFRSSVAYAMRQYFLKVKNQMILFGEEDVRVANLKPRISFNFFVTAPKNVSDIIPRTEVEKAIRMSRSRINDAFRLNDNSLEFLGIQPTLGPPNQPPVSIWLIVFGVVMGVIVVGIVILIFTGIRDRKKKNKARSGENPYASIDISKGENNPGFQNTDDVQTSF

In series [1], `C=CCc1cc(-c2cc(CC=C)c3oc(SCc4nnc(-c5cccc(OC)c5)o4)nc3c2)c2oc(SCc3nnc(-c4cccc(OC)c4)o3)nc2c1` had an inhibition of 95.5%. Further, in series [2], the MNTC at 4 h was above 100 µM.
In series [1], `C=CCc1cc(CSc2nnc(-c3cccc(C)c3)o2)c(O)c(-c2ccc(O)c(CC=C)c2)c1` showed an inhibition of 78.2%.
In series [1], `C=CCc1cc(CSc2nnc(-c3ccc(Br)cc3)o2)c(O)c(-c2ccc(O)c(CC=C)c2)c1` registered an inhibition of 3.7%.
In series [1], `C=CCc1cc(-c2cc(CC=C)c3oc(SCc4nnc(-c5ccccc5F)o4)nc3c2)c2oc(SCc3nnc(-c4ccccc4F)o3)nc2c1` registered an inhibition of 33.9%. Moreover, the MNTC at 4 h in series [2] was above 100 µM.
`C=CCc1cc(CSc2nnc(-c3ccc(C)cc3)o2)c(O)c(-c2ccc(O)c(CC=C)c2)c1` gave an inhibition in series [1] of 6.7%.
For the compound `C=CCc1cc(-c2cc(CC=C)c3oc(SCc4nnc(-c5ccccc5C)o4)nc3c2)c2oc(SCc3nnc(-c4ccccc4C)o3)nc2c1`, the MNTC at 4 h in series [2] was above 100 µM.
As to `C=CCc1cc(-c2cc(CC=C)c3oc(SCc4nnc(-c5ccc(Cl)cc5)o4)nc3c2)c2oc(SCc3nnc(-c4ccc(Cl)cc4)o3)nc2c1`, the inhibition in series [1] was 57.9%. Further, in series [2], the MNTC at 4 h was above 100 µM.
As to `C=CCc1cc(CSc2nnc(-c3ccccc3)o2)c(O)c(-c2ccc(O)c(CC=C)c2)c1`, the inhibition in series [1] was 69.8%. Further, the MNTC at 4 h in series [2] was above 100 µM. Besides, the dissociation constant (Kd) in series [3] is 6.94 µM; in series [4] it was 14 µM. Moreover, the Activity entry in series [5] is “Non-Toxic”. Further, the viability at 100 µM in series [6] turned out to be 80%.
Take `C=CCc1cc(CSc2nnc(-c3ccccc3F)o2)c(O)c(-c2ccc(O)c(CC=C)c2)c1`: the MNTC at 4 h in series [2] is above 100 µM.
The compound `C=CCc1cc(CSc2nnc(-c3ccc([N+](=O)[O-])cc3)o2)c(O)c(-c2ccc(O)c(CC=C)c2)c1` returned an inhibition in series [1] of 79.5%.
The compound `C=CCc1cc(-c2cc(CC=C)c3oc(SCc4nnc(-c5cccc(F)c5)o4)nc3c2)c2oc(SCc3nnc(-c4cccc(F)c4)o3)nc2c1` came in with an inhibition in series [1] of 14.6%. The MNTC at 4 h in series [2] was above 100 µM.
In series [1], `C=CCc1cc(CSc2nnc(-c3ccccc3Cl)o2)c(O)c(-c2ccc(O)c(CC=C)c2)c1` had an inhibition of 64.5%. Further, the MNTC at 4 h in series [2] was above 100 µM.
The compound `C=CCc1cc(-c2cc(CC=C)c3oc(SCc4nnc(-c5ccccc5Cl)o4)nc3c2)c2oc(SCc3nnc(-c4ccccc4Cl)o3)nc2c1` showed an inhibition in series [1] of 19.4%. Besides, the MNTC at 4 h in series [2] is above 100 µM.
The like results for `C=CCc1cc(-c2cc(CC=C)c3oc(SCc4nnc(-c5ccccc5Br)o4)nc3c2)c2oc(SCc3nnc(-c4ccccc4Br)o3)nc2c1` were, in that order, 91.5% and above 100 µM.
On the same counts, the results for `C=CCc1cc(-c2cc(CC=C)c3oc(SCc4nnc(-c5ccc(Br)cc5)o4)nc3c2)c2oc(SCc3nnc(-c4ccc(Br)cc4)o3)nc2c1` are 22.4% and above 100 µM.
In turn, `C=CCc1cc(CSc2nnc(-c3cccc(F)c3)o2)c(O)c(-c2ccc(O)c(CC=C)c2)c1` registered an inhibition in series [1] of 53.5%.
Consider `C=CCc1cc(-c2cc(CC=C)c3oc(SCc4nnc(-c5ccc(OC)cc5)o4)nc3c2)c2oc(SCc3nnc(-c4ccc(OC)cc4)o3)nc2c1`, for which, in series [1], the inhibition is 9.9%. In series [2], the MNTC at 4 h was above 100 µM.
`C=CCc1cc(-c2cc(CC=C)c3oc(SCc4nnc(-c5ccc(C)cc5)o4)nc3c2)c2oc(SCc3nnc(-c4ccc(C)cc4)o3)nc2c1`: the inhibition in series [1] was determined as 13.5%. The MNTC at 4 h in series [2] was above 100 µM.
The like results for `C=CCc1cc(-c2cc(CC=C)c3oc(SCc4nnc(-c5cccc(Cl)c5)o4)nc3c2)c2oc(SCc3nnc(-c4cccc(Cl)c4)o3)nc2c1` were, in that order, 10.4% and above 100 µM.
`C=CCc1cc(-c2cc(CC=C)c3oc(SCc4nnc(-c5ccccc5)o4)nc3c2)c2oc(SCc3nnc(-c4ccccc4)o3)nc2c1` yielded an inhibition in series [1] of 6.3%. Also, the MNTC at 4 h in series [2] was above 100 µM.
Consider `C=CCc1cc(-c2cc(CC=C)c3oc(SCc4nnc(-c5cccc(C)c5)o4)nc3c2)c2oc(SCc3nnc(-c4cccc(C)c4)o3)nc2c1`, for which the inhibition in series [1] is 95.2%. In addition, in series [2], the MNTC at 4 h was above 100 µM. In addition, in series [5], the Activity result is “Non-Toxic”. Moreover, the viability at 100 µM in series [6] was found to be 80%.
In turn, `C=CCc1ccc(O)c(-c2ccc(O)c(CC=C)c2)c1` [HONOKIOL] returned an inhibition in series [1] of 17.1%. For the same compound, the MNTC at 4 h in series [2] is 50 µM. Besides, in series [3], the Kd worked out at 25 µM.
Compound `C=CCc1cc(-c2cc(CC=C)c3oc(SCc4nnc(-c5ccccc5OC)o4)nc3c2)c2oc(SCc3nnc(-c4ccccc4OC)o3)nc2c1` came in with an inhibition in series [1] of 25.2%. Besides, the MNTC at 4 h in series [2] was above 100 µM.
In series [1], `C=CCc1cc(-c2cc(CC=C)c3oc(SCc4nnc(-c5ccc(F)cc5)o4)nc3c2)c2oc(SCc3nnc(-c4ccc(F)cc4)o3)nc2c1` showed an inhibition of 8.4%. Further, in series [2], the MNTC at 4 h is above 100 µM.
In turn, `C=CCc1cc(CSc2nnc(-c3cccc(OC)c3)o2)c(O)c(-c2ccc(O)c(CC=C)c2)c1` came in with an inhibition in series [1] of 81.8%.
`C=CCc1cc(CSc2nnc(-c3ccccc3C)o2)c(O)c(-c2ccc(O)c(CC=C)c2)c1` had an inhibition in series [1] of 64.5%. In addition, in series [2], the MNTC at 4 h is above 100 µM.
Regarding `C=CCc1cc(CSc2nnc(-c3cccnc3)o2)c(O)c(-c2ccc(O)c(CC=C)c2)c1`, in series [1], the inhibition is 33.2%. Also, the MNTC at 4 h in series [2] was above 100 µM. Besides, the equilibrium dissociation constant (Kd) in series [3] amounted to 7.29 µM; in series [4], 16 µM. Moreover, in series [5], the Activity result is “Non-Toxic”. Further, in series [6], the viability at 100 µM was found to be 80%.
Turning to `C=CCc1cc(CSc2nnc(-c3ccc(Cl)cc3)o2)c(O)c(-c2ccc(O)c(CC=C)c2)c1`, the inhibition in series [1] stood at 7.1%.
For the compound `C=CCc1cc(-c2cc(CC=C)c3oc(SCc4nnc(-c5cccc(Br)c5)o4)nc3c2)c2oc(SCc3nnc(-c4cccc(Br)c4)o3)nc2c1`, in series [1], the inhibition was 12.4%. In series [2], the MNTC at 4 h was above 100 µM.
